This is an account of results in ChEMBL document CHEMBL4346653, “A2B Adenosine Receptor Antagonists with Picomolar Potency” (J Med Chem, 2019).

Structures are written as SMILES. Where only a bound is given, the exact number is not on record here.

Test [1] has as its target T1, Adenosine receptor A2a (Homo sapiens, UniProt P29274). Put plainly: Displacement of [3H]MSX-2 from recombinant human A2A adenosine receptor expressed in CHO cell membranes at 1 uM measured after 30 mins in presence of adenosine deaminase by liquid scintillation counting method relative to control. The method, boiled down:
(§1)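 Single-point competition binding at human AR subtype membranes, each against its own tritiated radioligand. The test compound is given at 1 μM, and the result is reported as percent inhibition of radioligand binding. The radioligand-specific footnotes give n = 3.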

For test [2], the species on record is Homo sapiens. The test can be described thus: Selectivity index, ratio of Ki for displacement of [3H]PSB-11 from recombinant human A3 adenosine receptor expressed in CHO cell membranes to Ki for displacement of [3H]PSB-603 from recombinant human A2B adenosine receptor expressed in CHO cell membranes. Background: Displacement assays read how much labelled ligand stays bound in the presence of the test substance.

For test [3], the target named is T2, Adenosine receptor A1 (Homo sapiens) (UniProt P30542).
T2 sequence (whole entry): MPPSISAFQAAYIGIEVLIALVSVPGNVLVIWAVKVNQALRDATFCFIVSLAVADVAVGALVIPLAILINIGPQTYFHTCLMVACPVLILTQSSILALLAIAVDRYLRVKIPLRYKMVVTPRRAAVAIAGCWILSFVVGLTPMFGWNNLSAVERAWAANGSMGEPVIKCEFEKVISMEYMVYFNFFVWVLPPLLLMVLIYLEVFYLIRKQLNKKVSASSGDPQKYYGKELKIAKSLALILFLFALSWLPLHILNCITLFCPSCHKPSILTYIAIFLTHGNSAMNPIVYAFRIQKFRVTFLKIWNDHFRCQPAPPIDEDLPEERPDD
Put plainly: Displacement of [3H]CCPA from recombinant human A1 adenosine receptor expressed in CHO cell membranes at 1 uM measured after 90 mins in presence of adenosine deaminase by liquid scintillation counting method relative to control. Put shortly:
as §1

Test [4] concerns the target T3, Adenosine receptor A2b (Homo sapiens) (UniProt P29275).
T3 sequence (whole entry): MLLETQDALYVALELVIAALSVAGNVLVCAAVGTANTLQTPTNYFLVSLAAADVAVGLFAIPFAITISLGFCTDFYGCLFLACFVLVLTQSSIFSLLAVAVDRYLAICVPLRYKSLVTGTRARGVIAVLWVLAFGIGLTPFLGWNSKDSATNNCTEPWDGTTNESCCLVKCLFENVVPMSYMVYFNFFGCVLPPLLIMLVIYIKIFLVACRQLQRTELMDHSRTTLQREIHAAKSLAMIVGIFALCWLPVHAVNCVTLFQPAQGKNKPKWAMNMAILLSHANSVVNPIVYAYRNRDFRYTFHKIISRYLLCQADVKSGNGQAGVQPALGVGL
Put plainly: Competitive antagonist activity at recombinant human A2B adenosine receptor expressed in CHO cells assessed as reduction in NECA-induced […] cAMP accumulation preincubated for 10 mins followed by NECA stimulation for 15 mins […] and measured after 15 mins. The class given is functional, cell-based. Background: cAMP levels reflect the balance of adenylyl cyclase and phosphodiesterase activity.

In test [5] the target is T4, Adenosine receptor A2b (Mus musculus, UniProt Q60614).
T4 sequence (Q60614 whole entry): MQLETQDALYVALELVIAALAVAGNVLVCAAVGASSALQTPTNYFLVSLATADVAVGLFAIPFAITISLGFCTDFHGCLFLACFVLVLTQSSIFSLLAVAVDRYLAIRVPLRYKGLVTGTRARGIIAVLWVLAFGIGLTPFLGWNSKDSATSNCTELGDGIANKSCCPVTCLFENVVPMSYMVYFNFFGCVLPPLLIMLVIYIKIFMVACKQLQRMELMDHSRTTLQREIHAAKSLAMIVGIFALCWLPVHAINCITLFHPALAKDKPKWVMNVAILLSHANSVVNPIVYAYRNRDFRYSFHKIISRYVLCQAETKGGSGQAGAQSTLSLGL
The test can be described thus: Displacement of [3H]PSB-603 from recombinant mouse A2B adenosine receptor expressed in CHO cell membranes measured after 75 mins in presence of adenosine deaminase by liquid scintillation counting method.

In test [6] the target is T5, Adenosine receptor A1 (Homo sapiens, UniProt P30542).
T5 sequence (P30542 whole entry): T2 sequence (whole entry)
Put plainly: Displacement of [3H]CCPA from recombinant human A1 adenosine receptor expressed in CHO cell membranes measured after 90 mins in presence of adenosine deaminase by liquid scintillation counting method. Put shortly: (§2)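 Competition binding on membranes of cells recombinantly expressing the human receptor (CHO or HEK cells), with tritiated radioligand per subtype: [3H]PSB-603 for A2B, [3H]MSX-2 for A2A, [3H]CCPA for A1, [3H]PSB-11 for A3. Ki ± SEM from n = 3, some from extrapolated curves. Weak binders are reported as % inhibition of radioligand binding at 1 μM.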

Test [7] concerns the target T6, Adenosine receptor A3 (Homo sapiens) (UniProt P0DMS8).
T6 sequence (whole entry): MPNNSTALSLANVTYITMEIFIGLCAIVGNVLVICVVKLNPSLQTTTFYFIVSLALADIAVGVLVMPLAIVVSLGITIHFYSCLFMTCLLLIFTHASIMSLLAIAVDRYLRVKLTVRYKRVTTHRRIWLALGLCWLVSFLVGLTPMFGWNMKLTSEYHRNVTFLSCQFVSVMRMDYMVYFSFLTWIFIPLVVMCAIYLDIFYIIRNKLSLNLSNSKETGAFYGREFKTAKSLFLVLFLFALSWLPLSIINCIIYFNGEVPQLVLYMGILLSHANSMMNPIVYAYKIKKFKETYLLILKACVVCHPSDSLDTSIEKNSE
Put plainly: Displacement of [3H]PSB-11 from recombinant human A3 adenosine receptor expressed in CHO cell membranes at 1 uM measured after 45 mins in presence of adenosine deaminase by liquid scintillation counting method relative to control. The method, boiled down:
as §1

The target in test [8] is T7, Adenosine receptor A1 (Mus musculus, UniProt Q60612).
T7 sequence (Q60612 whole entry): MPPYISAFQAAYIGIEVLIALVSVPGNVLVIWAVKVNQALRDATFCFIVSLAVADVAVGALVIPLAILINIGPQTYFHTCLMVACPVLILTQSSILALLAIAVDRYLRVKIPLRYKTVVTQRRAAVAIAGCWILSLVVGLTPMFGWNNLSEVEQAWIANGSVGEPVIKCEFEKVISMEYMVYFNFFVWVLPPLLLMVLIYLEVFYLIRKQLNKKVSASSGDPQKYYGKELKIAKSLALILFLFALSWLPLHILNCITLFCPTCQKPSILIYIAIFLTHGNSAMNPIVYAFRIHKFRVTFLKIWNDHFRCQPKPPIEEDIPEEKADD
Put plainly: Displacement of [3H]CCPA from recombinant mouse A1 adenosine receptor expressed in CHO cell membranes measured after 90 mins in presence of adenosine deaminase by liquid scintillation counting method.

Test [9] has as its target T8, Adenosine receptor A3 (Homo sapiens, UniProt P0DMS8).
T8 sequence (P0DMS8 whole entry): T6 sequence (whole entry)
Put plainly: Displacement of [3H]PSB-11 from recombinant human A3 adenosine receptor expressed in CHO cell membranes measured after 45 mins in presence of adenosine deaminase by liquid scintillation counting method. The method, boiled down:
as §2

Test [10] concerns the target T1, Adenosine receptor A2a. The test can be described thus: Displacement of [3H]MSX-2 from recombinant human A2A adenosine receptor expressed in CHO cell membranes measured after 30 mins in presence of adenosine deaminase by liquid scintillation counting method. The method, boiled down:
as §2

The species named for test [11] is Homo sapiens. The test can be described thus: Selectivity index, ratio of Ki for displacement of [3H]MSX-2 from recombinant human A2A adenosine receptor expressed in CHO cell membranes to Ki for displacement of [3H]PSB-603 from recombinant human A2B adenosine receptor expressed in CHO cell membranes.

Broadly, the inhibition is the share of the control response that was lost under treatment. For orientation: Kb means the affinity of an antagonist, worked out from how it opposes an agonist. The term Ki denotes a measure of affinity in units of concentration, obtained from inhibition or displacement.

T1 sequence (P29274 whole entry): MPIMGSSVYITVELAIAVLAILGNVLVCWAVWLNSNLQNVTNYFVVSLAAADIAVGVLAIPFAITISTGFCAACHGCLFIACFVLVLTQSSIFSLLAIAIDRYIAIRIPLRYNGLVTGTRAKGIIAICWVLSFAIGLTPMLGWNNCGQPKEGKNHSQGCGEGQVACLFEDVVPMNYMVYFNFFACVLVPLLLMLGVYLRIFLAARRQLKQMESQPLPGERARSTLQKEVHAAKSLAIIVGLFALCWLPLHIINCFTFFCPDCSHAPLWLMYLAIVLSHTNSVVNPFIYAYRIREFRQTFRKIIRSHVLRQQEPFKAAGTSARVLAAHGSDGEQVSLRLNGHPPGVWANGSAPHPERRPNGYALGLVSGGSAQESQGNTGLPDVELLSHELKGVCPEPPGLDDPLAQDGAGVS

For the compound `CCCn1c(=O)c2[nH]c(-c3ccc(S(=O)(=O)N4CCN(c5ccc(Cl)cc5)CC4)cc3)nc2n(C)c1=O`, the inhibition was 33% in test [1], 22% in test [3] and 39% in test [7]. For the same compound, the Ratio Ki in test [2] and in [11] was over 520 each time. The Kb in test [4] was 1.61 nM. The Ki in test [5] is 8.34 nM; in [6], over 1000 nM; in test [8], 1520 nM; in test [9] it was over 1000 nM; in [10] it was over 1000 nM.
For `CCCn1c(=O)[nH]c2nc(-c3ccc(S(=O)(=O)N4CCN(c5ccc(Br)cc5)CC4)cc3)[nH]c2c1=O`, the inhibition stood at 33% in test [1], 13% in test [3] and 29% in test [7]. The Ratio Ki in test [2] and in test [11] was over 12000 in each case. Moreover, the Kb in [4] came out at 0.0598 nM. The Ki in test [5] was 0.131 nM; in test [6], over 1000 nM; in [8], over 1000 nM; in test [9], over 1000 nM; in test [10], over 1000 nM.
`CCCn1c(=O)[nH]c2nc(-c3ccc(S(=O)(=O)N4CCN(c5cccc(F)c5)CC4)cc3)[nH]c2c1=O`: the inhibition turned out to be 38% in test [1], 34% in test [3] and 44% in [7]. In addition, the Ratio Ki in test [2] and in test [11] was over 1580 in each case. In addition, the Kb in test [4] came out at 0.167 nM. Moreover, the Ki in test [5] was 0.926 nM; in test [6], over 1000 nM; in test [8], over 300 nM; in [9], over 1000 nM; in test [10], over 1000 nM.
